Test results published in ChEMBL document CHEMBL1133087, “Radioiodinated N-(2-diethylaminoethyl)benzamide derivatives with high melanoma uptake: structure-affinity relationships, metabolic fate, and intracellular localization” (J Med Chem, 2000).

Columns and labels:
[1] = tested on: Mus musculus; assay: Biodistribution was studied by injecting intravenously into C57B1/6 mice bearing subcutaneously transplanted B16 melanoma after 1 hr.; format: ADME, organism-based; details: in vivo, iv
[2] = tested on: Mus musculus; assay: (§1) Amount of urinary radioactivity collected within 4 hr after iv injection into C57B1/6 mice was analyzed by RP-HPLC.; format: ADME, organism-based, Urine; details: in vivo
[3] = The lipophilicity was measured in an octanol/water system at pH 7.4.; format: physicochemical
Summary of the method: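 HPLC-purified no-carrier-added radioiodinated benzamide was added to 0.067 M phosphate buffer at pH 7.4 with an equal volume of 1-octanol. The mixture was vortexed to equilibrium, centrifuged and the phases separated. Each phase was γ-counted, with log P = log(cpm octanol/cpm buffer).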

[4] = tested on: Mus musculus; assay: Biodistribution was studied by injecting intravenously into C57B1/6 mice bearing subcutaneously transplanted B16 spleen after 1 hr.; format: ADME, organism-based; details: in vivo, iv
[5] = tested on: Mus musculus; assay: Biodistribution was studied by injecting intravenously into C57B1/6 mice bearing subcutaneously transplanted B16 blood after 1 hr.; format: ADME, organism-based; details: in vivo, iv
[6] = tested on: Mus musculus; assay: Biodistribution was studied by injecting intravenously into C57B1/6 mice bearing subcutaneously transplanted B16 heart after 6 hr.; format: ADME, organism-based; details: in vivo, iv
[7] = tested on: Mus musculus; assay: Biodistribution was studied by injecting intravenously into C57B1/6 mice bearing subcutaneously transplanted B16 muscle after 1 hr.; format: ADME, organism-based, Muscle tissue; details: in vivo, iv
[8] = tested on: Mus musculus; assay: Biodistribution was studied by injecting intravenously into C57B1/6 mice bearing subcutaneously transplanted B16 muscle after 6 hr.; format: ADME, organism-based, Muscle tissue; details: in vivo, iv
[9] = tested on: Mus musculus; assay: Biodistribution was studied by injecting intravenously into C57B1/6 mice bearing subcutaneously transplanted B16 […] after 6 hr.; format: ADME, organism-based; details: in vivo, iv
[10] = tested on: Mus musculus; assay: Biodistribution was studied by injecting intravenously into C57B1/6 mice bearing subcutaneously transplanted B16 kidney after 1 hr.; format: ADME, organism-based; details: in vivo, iv
[11] = tested on: Mus musculus; assay: Biodistribution was studied by injecting intravenously into C57B1/6 mice bearing subcutaneously transplanted B16 kidney after 6 hr.; format: ADME, organism-based; details: in vivo, iv
[12] = tested on: Mus musculus; assay: Biodistribution was studied by injecting intravenously into C57B1/6 mice bearing subcutaneously transplanted B16 liver after 1 hr.; format: ADME, organism-based; details: in vivo, iv
[13] = tested on: Mus musculus; assay: Biodistribution was studied by injecting intravenously into C57B1/6 mice bearing subcutaneously transplanted B16 liver after 6 hr.; format: ADME, organism-based; details: in vivo, iv
[14] = tested on: Mus musculus; assay: Biodistribution was studied by injecting intravenously into C57B1/6 mice bearing subcutaneously transplanted B16 lung after 1 hr.; format: ADME, organism-based; details: in vivo, iv
[15] = tested on: Mus musculus; assay: Biodistribution was studied by injecting intravenously into C57B1/6 mice bearing subcutaneously transplanted B16 lung after 6 hr.; format: ADME, organism-based; details: in vivo, iv
[16] = tested on: Mus musculus; assay: Biodistribution was studied by injecting intravenously into C57B1/6 mice bearing subcutaneously transplanted B16 melanoma after 6 hr.; format: ADME, organism-based; details: in vivo, iv
[17] = tested on: Mus musculus; assay: Biodistribution was studied by injecting intravenously into C57B1/6 mice bearing subcutaneously transplanted B16 blood after 6 hr.; format: ADME, organism-based; details: in vivo, iv
[18] = tested on: Mus musculus; assay: Biodistribution was studied by injecting intravenously into C57B1/6 mice bearing subcutaneously transplanted B16 brain after 1 hr.; format: ADME, organism-based; details: in vivo, iv
[19] = tested on: Mus musculus; assay: Biodistribution was studied by injecting intravenously into C57B1/6 mice bearing subcutaneously transplanted B16 brain after 6 hr.; format: ADME, organism-based; details: in vivo, iv
[20] = tested on: Mus musculus; assay: Biodistribution was studied by injecting intravenously into C57B1/6 mice bearing subcutaneously transplanted B16 heart after 1 hr.; format: ADME, organism-based; details: in vivo, iv
[21] = tested on: Mus musculus; assay: Biodistribution was studied by injecting intravenously into C57B1/6 mice bearing subcutaneously transplanted B16 blood after 24 hr; format: ADME, organism-based; details: in vivo, iv
[22] = tested on: Mus musculus; assay: Biodistribution was studied by injecting intravenously into C57B1/6 mice bearing subcutaneously transplanted B16 muscle after 24 hr.; format: ADME, organism-based, Muscle tissue; details: in vivo, iv
[23] = tested on: Mus musculus; assay: Biodistribution was studied by injecting intravenously into C57B1/6 mice bearing subcutaneously transplanted B16 spleen after 24 hr.; format: ADME, organism-based; details: in vivo, iv
[24] = tested on: Mus musculus; assay: Biodistribution was studied by injecting intravenously into C57B1/6 mice bearing subcutaneously transplanted B16 kidney after 24 hr.; format: ADME, organism-based; details: in vivo, iv
[25] = tested on: Mus musculus; assay: Biodistribution was studied by injecting intravenously into C57B1/6 mice bearing subcutaneously transplanted B16 liver after 24 hr.; format: ADME, organism-based; details: in vivo, iv
[26] = tested on: Mus musculus; assay: Biodistribution was studied by injecting intravenously into C57B1/6 mice bearing subcutaneously transplanted B16 lung after 24 hr.; format: ADME, organism-based; details: in vivo, iv
[27] = tested on: Mus musculus; assay: Biodistribution was studied by injecting intravenously into C57B1/6 mice bearing subcutaneously transplanted B16 melanoma after 24 hr.; format: ADME, organism-based; details: in vivo, iv
[28] = tested on: Mus musculus; assay: Biodistribution was studied by injecting intravenously into C57B1/6 mice bearing subcutaneously transplanted B16 brain after 24 hr.; format: ADME, organism-based; details: in vivo, iv
[29] = tested on: Mus musculus; assay: Biodistribution was studied by injecting intravenously into C57B1/6 mice bearing subcutaneously transplanted B16 heart after 24 hr.; format: ADME, organism-based; details: in vivo, iv
[30] = tested on: B16; assay: Binding of radioiodinated compound in B16 cells as a function of specific activity for blood at 1 hr after injecting at 1.5(umol/mouse).; format: functional
Summary of the method: (§2)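 C57Bl/6 mice carried subcutaneous B16 melanoma. Melanoma and blood radioactivity were measured by γ-counting at 1 or 6 h and expressed as % ID/g (mean, n = 3).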

[31] = tested on: B16; assay: Binding of radioiodinated compound in B16 cells as a function of specific activity for blood at 1 hr after injecting at 1.5*10e-3 (uMol/mouse).; format: functional; summary of the method: as §2
[32] = tested on: B16; assay: Binding of radioiodinated compound in B16 cells as a function of specific activity for blood at 1 hr after injecting at 1.8*10e-6 (uMol/mouse).; format: functional; summary of the method: as §2
[33] = tested on: B16; assay: Binding of radioiodinated compound in B16 cells as a function of specific activity for blood at 6 hr after injecting at 1.5(umol/mouse).; format: functional; summary of the method: as §2
[34] = tested on: B16; assay: Binding of radioiodinated compound in B16 cells as a function of specific activity for blood at 6 hr after injecting at 1.5*10e-3 (uMol/mouse); format: functional; summary of the method: as §2
[35] = tested on: B16; assay: Binding of radioiodinated compound in B16 cells as a function of specific activity for blood at 6 hr after injecting at 1.8*10e-6 (uMol/mouse).; format: functional; summary of the method: as §2
[36] = tested on: B16; assay: Binding of radioiodinated compound in B16 cells as a function of specific activity for melanoma after 1 hr injecting at 1.8*10e-6 (uMol/mouse).; format: functional; summary of the method: as §2
[37] = tested on: B16; assay: Binding of radioiodinated compound in B16 cells as a function of specific activity for melanoma at 1 hr after injecting at 1.5(umol/mouse).; format: functional; summary of the method: as §2
[38] = tested on: B16; assay: Binding of radioiodinated compound in B16 cells as a function of specific activity for melanoma at 1 hr after injecting at 1.5*10e-3 (uMol/mouse).; format: functional; summary of the method: as §2
[39] = tested on: B16; assay: Binding of radioiodinated compound in B16 cells as a function of specific activity for melanoma at 6 hr after injecting at 1.5(umol/mouse).; format: functional; summary of the method: as §2
[40] = tested on: B16; assay: Binding of radioiodinated compound in B16 cells as a function of specific activity for melanoma at 6 hr after injecting at 1.5*10e-3 (uMol/mouse).; format: functional; summary of the method: as §2
[41] = tested on: B16; assay: Binding of radioiodinated compound in B16 cells as a function of specific activity for melanoma at 6 hr after injecting at 1.8*10e-6 (uMol/mouse).; format: functional; summary of the method: as §2
[42] = tested on: Mus musculus; assay: as §1; format: functional, Urine

Row | SMILES | ID/g [1] | ID [2] | logD [3] | ID/g [4] | ID/g [5] | ID/g [6] | ID/g [7] | ID/g [8] | ID/g [9] | ID/g [10] | ID/g [11] | ID/g [12] | ID/g [13] | ID/g [14] | ID/g [15] | ID/g [16] | ID/g [17] | ID/g [18] | ID/g [19] | ID/g [20] | also measured
1 | CCN(CC)CCNC(=O)c1cc(I)ccc1OC | 7.73% | 71% | 1.26 | 2.5% | 0.46% | 0.09% | 0.19% | 0.04% | 0.15% | 1.71% | 0.41% | 0.88% | 0.26% | 1.15% | 0.19% | 6.8% | 0.14% | 0.5% | 0.04% | 0.46% | 
2 | CCN(CC)CCNC(=O)c1cc(OC)ccc1I | 8.06% |  | 1.16 | 1.26% | 0.9% | 0.13% | 0.38% | 0.08% | 0.31% | 1.81% | 0.17% | 1.23% | 0.23% | 1.41% | 0.41% | 2.32% | 0.33% | 0.15% | 0.02% | 0.63% | 
3 | CCN(CC)CCNC(=O)c1cc(I)c(NC(C)=O)cc1OC | 21.87% | 16% | 1.78 | 6.55% | 3.3% | 1.05% | 1.37% | 0.44% | 2.09% | 5.09% | 1.97% | 8.03% | 9.86% | 5.53% | 3.02% | 23.32% | 2.56% | 0.62% | 0.19% | 2.1% | ID/g [21]: 0.21%; ID/g [22]: 0.03%; ID/g [23]: 0.17%; ID/g [24]: 0.4%; ID/g [25]: 3.72%; ID/g [26]: 0.25%; ID/g [27]: 16.06%; ID/g [28]: 0.02%; ID/g [29]: 0.09%
4 | CCN(CC)CCNC(=O)c1ccc(I)cc1 |  |  |  |  |  |  |  |  |  |  |  |  |  |  |  |  |  |  |  |  | ID/g [30]: 1.04%; ID/g [31]: 1.06%; ID/g [32]: 0.65%; ID/g [33]: 0.1%; ID/g [34]: 0.15%; ID/g [35]: 0.17%; ID/g [36]: 5.67%; ID/g [37]: 11.6%; ID/g [38]: 10%; ID/g [39]: 14.6%; ID/g [40]: 15.5%; ID/g [41]: 9.32%; ID [42]: 66%
